CRFBP-R2 agonist – agonists of CRF-BP/CRF-R2 complex, primary screen, cell-based, HEK293, calcium dye fluorescence, uHTS. calcium dye fluorescence (FLIPR); percent of saturating CRF peptide response. activation, % at 13.2 µM. 0.46% of 350,000 active. AID 588473, 2011;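 active = activation of at least 50%, plus an integration ratio under a set limit after plate pattern correction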
zfTRPN1 agonist – zebrafish TRPN1 channel agonists, primary screen, cell-based, HEK293, calcium fluorescence. 0.18% of 220,000 active. activation, % at 3 µM. HEK293 zebrafish TRPN1-YFP, Fluo-8 calcium fluorescence; 100% = response to 87 µM carbachol. transient receptor potential cation channel N1 (TRPN1/NompC), Danio rerio. AID 1424, 2008;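 active = activation above its plate's cutoff, the mean activation of test wells on that plate plus 3 SD, cut at about 19% in these data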
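Control set: carbachol 87 µM as high control, DMSO as low control; system: HEK293 stable line with zebrafish TRPN1-YFP; read-out: % activation versus carbachol response; detection: intracellular calcium fluorescence with Fluo-8; doses: single test compound dose, 3 µM nominal, 0.3% DMSO; schedule: dye 1 h 37 °C plus 30 min RT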
IMP-1 inhibitor – IMP-1 metallo-beta-lactamase inhibitors, primary screen, biochemical, epi-absorbance readout, Pseudomonas aeruginosa enzyme; inhibition, % at 5.6 µM; metallo-beta-lactamase IMP-1 (Pseudomonas aeruginosa); 0.45% of 290,000 active; purified IMP-1, nitrocefin hydrolysis, epi-absorbance fluorescence;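 active = inhibition above the mean plus 3 SD of all compounds in the same screening run, cut at about 4.5% in these data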
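Test system: recombinant IMP-1 enzyme, purified / Medium: HEPES buffer pH 7.1 with ZnSO4 and Brij 35 / Doses: single dose, 5.6 µM / Times: 25 °C, 15 min preincubation, 25 min reaction / Detection: Epi-absorbance via hydrolysed-nitrocefin quenching of white-plate fluorescence, 480/530 nm, EDTA stop / Evaluation: percent inhibition from optical density relative to buffer-blank wells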
TRPML3 ag – human TRPML3 channel agonists, primary screen, cell-based, HEK293 TRPML3-YFP, Fluo-8 calcium fluorescence, 3 µM. Mucolipin-3 (Homo sapiens), Q8TDD5. 100% = the carbachol control signal. activation, % at 3 µM. 0.29% of 220,000 active;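 active = activation above its plate's cutoff, the mean activation of the plate's test wells plus 3 SD, cut at about 12% in these data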
Target sequence (Q8TDD5 whole entry, looked up): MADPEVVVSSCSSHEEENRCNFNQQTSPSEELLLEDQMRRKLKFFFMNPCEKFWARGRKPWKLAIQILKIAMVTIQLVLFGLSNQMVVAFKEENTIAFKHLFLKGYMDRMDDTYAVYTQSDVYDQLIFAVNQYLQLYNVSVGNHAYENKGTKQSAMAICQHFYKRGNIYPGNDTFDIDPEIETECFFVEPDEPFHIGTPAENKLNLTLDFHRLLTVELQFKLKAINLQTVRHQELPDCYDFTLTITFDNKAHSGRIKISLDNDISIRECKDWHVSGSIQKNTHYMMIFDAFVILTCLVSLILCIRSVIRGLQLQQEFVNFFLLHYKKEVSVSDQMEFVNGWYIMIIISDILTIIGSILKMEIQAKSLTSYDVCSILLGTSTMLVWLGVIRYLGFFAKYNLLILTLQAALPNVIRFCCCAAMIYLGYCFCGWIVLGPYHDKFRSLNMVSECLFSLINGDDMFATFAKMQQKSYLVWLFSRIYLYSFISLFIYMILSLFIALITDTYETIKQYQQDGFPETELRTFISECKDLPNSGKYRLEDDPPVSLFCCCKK
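Test system – HEK293 line with stable expression of human TRPML3-YFP channel · Control set – carbachol 87 µM final as high control (100%), DMSO as low control (0%) · Signal – Fluo-8 calcium dye fluorescence, ex 470-495, em 515-575 nm · Incubation – 1-h 37 °C dye load, 5-s basal, 120-s post-compound reads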
CRFBP-R2 block – antagonists of CRF-BP/CRF-R2 complex, primary screen, cell-based, HEK293, calcium dye fluorescence, uHTS | CRF-induced calcium fluorescence | 0.59% of 350,000 active | inhibition, % at 11.8 µM;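 active = inhibition of the ligand-induced calcium signal above about 50% at the single tested concentration, limit read from the data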
VIM-2 inh – VIM-2 metallo-beta-lactamase inhibitors, primary screen, biochemical, epi-absorbance readout, Pseudomonas aeruginosa enzyme. purified VIM-2, nitrocefin hydrolysis, epi-absorbance fluorescence. AID 1527, 2009. inhibition, % at 5.6 µM. 0.89% of 290,000 active;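 active = inhibition above the mean of all tested compounds plus 3 SD, cutoff set per screening run, cut at about 7.5% in these data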;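 note: red hydrolysis product quenches plate fluorescence so inhibitors raise well fluorescence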
TRPN1 counter – zebrafish TRPN1 channel agonists, counter-screen for TRPML3 agonist project, cell-based, HEK293 TRPN1-YFP, Fluo-8 calcium; shares compounds with TRPML3 ag; AID 1525, 2009; activation, % at 3 µM; 10% of 310 active; Fluo-8 calcium fluorescence; scaled: carbachol wells 100%, DMSO wells 0%;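 active = mean activation over replicates above a set limit taken from the earlier TRPN1 channel primary screen, cut at about 19% in these data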
TRPML3 ag conf – human TRPML3 channel agonists, confirmation, cell-based, HEK293 TRPML3-YFP, Fluo-8 calcium, triplicate; AID 1526, 2009; shares compounds with TRPML3 ag; 80% of 310 active; activation, % at 3 µM; Fluo-8 calcium fluorescence; 100% set by carbachol, 0% by DMSO;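 active = activation above a set limit derived from the earlier primary screen, cut at about 12% in these data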
Numbers stand for hits; n = inactive; x = not tested or not shown. The list is not random: actives were taken first. Their share in the collection is about 2.1%.

SMILES	CRFBP-R2 agonist	zfTRPN1 agonist	IMP-1 inhibitor	TRPML3 ag	CRFBP-R2 block	VIM-2 inh	TRPN1 counter	TRPML3 ag conf
COc1ccc(N/N=C(\C=N\O)C(=O)c2ccc(OC)cc2)cc1	n	n	n	n	n	n	x	x
S=C(NC1CCCCC1)N1CCOCCOCCN(C(=S)NC2CCCCC2)CCOCC1	n	n	n	18.1	n	n	n	33.0
CC(=O)Nc1cccc(OC(=O)c2ccoc2C)c1	115.0	n	n	13.2	n	n	n	n
CCC1CCCCN1S(=O)(=O)c1ccc(S(=O)(=O)N(Cc2ccccn2)CC2CCCO2)cc1 (stereo not drawn)	n	n	n	28.4	n	n	n	95.6
Cc1ccccc1OCC(=O)Nc1ccccc1N1CCOCC1	n	n	n	47.2	n	n	n	56.6
CCNC(=S)N(Cc1cccs1)Cc1cc2cc(OCC)ccc2[nH]c1=O	n	n	n	16.8	n	n	n	16.4
Cc1ccc(Oc2ccc(Cl)cc2N)cc1	n	n	n	16.4	n	n	n	n
CCOC(=O)c1cc(-c2ccccc2)n(CC2CC(c3ccc(OC)cc3)=NO2)n1 (stereo not drawn)	n	x	n	x	n	n	x	x
CCOC(=O)N1CCN(c2ccc(N3C(=O)CCCC3=O)cc2[N+](=O)[O-])CC1	n	n	n	n	n	n	x	x
Cc1cc(C)n2nc(CC#N)c(C#N)c2n1	n	n	n	n	n	n	x	x
CC(=Nc1ccccc1O)c1sc2ccccc2c1O	n	n	n	11.9	n	n	20.7	n
CCOC(=O)c1sc(NC(=S)NC(=O)c2ccc(OC)cc2)nc1C	n	x	n	x	n	n	x	x
O=C(Nc1ccc(NC(=O)c2cccc([N+](=O)[O-])c2)cc1)c1cccc([N+](=O)[O-])c1	n	x	n	x	n	n	x	x
Cc1ccc(C)c(C(=O)CSc2nc(N)cc(=O)[nH]2)c1	n	x	n	x	n	n	x	x
CC(Oc1cc2oc(=O)c3c(c2cc1Cl)CCC3)C(=O)NCCCN1CCOCC1 (stereo not drawn)	n	x	n	x	n	n	x	x
CN1CCN(C(=O)c2ccc(-c3ccccc3)cc2)CC1	n	x	n	x	n	n	x	x
O=C1C(Cl)=C(N2CCN(Cc3ccccc3)CC2)C(=O)N1Cc1ccccc1	n	n	n	20.3	n	n	n	25.5
CC1=C/C(=N\OS(=O)(=O)c2ccccc2)C(C)=CC1=O	68.7	n	n	13.3	n	n	20.2	41.6
CCC(C(=O)Nc1cc(C)nn1-c1nc(C)cc(C)n1)c1ccccc1 (stereo not drawn)	n	n	n	23.3	n	n	n	22.6
Cc1c(-c2ccc(OCCN3CCOCC3)cc2)c(=O)oc2ccc3ccccc3c12	n	x	x	x	n	x	x	x
COc1ccc(NC(C)(C)c2nnnn2-c2c(C)cccc2C)cc1	n	n	n	21.0	n	n	n	n
CCOc1ccc2[nH]c(=O)c(CN(Cc3nnnn3Cc3ccco3)C3CCCCC3)cc2c1	n	n	n	n	n	n	x	x
CC(C(=O)NCc1ccco1)n1cc([N+](=O)[O-])cn1 (stereo not drawn)	n	n	n	n	n	n	x	x
Cc1cc(C)c(C2=NOC3C4CCC(C4)C23)c(C)c1 (stereo not drawn)	n	n	n	24.2	n	n	n	104.1
Cc1onc(-c2ccc(Cl)cc2)c1-c1ccnn1S(=O)(=O)c1cccc(C(F)(F)F)c1	n	n	n	33.0	n	n	n	51.0
SMILES	CRFBP-R2 agonist	zfTRPN1 agonist	IMP-1 inhibitor	TRPML3 ag	CRFBP-R2 block	VIM-2 inh	TRPN1 counter	TRPML3 ag conf
Cc1nc(N)[nH]c(=O)c1CCCNc1ccc([N+](=O)[O-])cc1	n	x	x	x	n	x	x	x
CC1=C(C)/C(=N\OS(=O)(=O)c2ccc(C)cc2)C=CC1=O	64.1	n	n	13.9	n	n	n	14.3
Cc1ccc(CONC(=O)c2cccc([N+](=O)[O-])c2)cc1	n	x	x	x	n	x	x	x
Cc1ccc2cc(C)c3nnc(SCC(=O)NCc4ccco4)n3c2c1	n	n	n	n	n	n	x	x
CCOc1ccccc1OCCCC(=O)Nc1cc(S(=O)(=O)N2CCOCC2)ccc1OC	n	x	x	x	n	x	x	x
CCOC(=O)c1c(C)n(C)c2ccc(OCC(O)Cn3c(C)nc4ccccc43)cc12 (stereo not drawn)	n	n	n	n	n	n	x	x
COc1cc(C)nc(N(Cc2ccccc2)S(=O)(=O)c2ccc(C)cc2)n1	n	n	n	27.5	n	n	n	50.5
Cc1cc(C(C)(C)C)oc1C(=O)N(CC(=O)NC1CCCC1)c1c(C)cccc1C	n	n	n	44.1	n	n	n	72.1
c1ccc(OC2CCCCC2N2CCOCC2)cc1 (stereo not drawn)	n	x	x	x	n	x	x	x
CCC1CCCCN1S(=O)(=O)c1ccc(S(=O)(=O)N(Cc2cccs2)C2CC2)cc1 (stereo not drawn)	n	n	n	94.7	n	n	n	112.2
COc1ccccc1C(=O)Nc1nnc(S(=O)(=O)N2CCC(C)CC2)s1	n	x	n	x	n	n	x	x
COc1ccccc1N1CCN(CC(=O)Nc2ccc(C)c(F)c2)CC1	n	n	n	n	n	n	x	x
Cc1ccc(/C=c2/sc3nnc(-c4ccccc4Cl)n3c2=O)o1	n	n	n	n	n	n	x	x
O=C(C1Cc2ccccc2CN1S(=O)(=O)c1ccc(F)cc1)N1CCCCCC1 (stereo not drawn)	n	n	n	39.9	n	n	n	40.6
Cc1ccc(S(=O)(=O)n2nccc2-c2c(-c3ccccc3)noc2C)cc1	n	n	n	119.6	n	n	n	94.3
C(#Cc1ccccc1)C[N+]1(CC#Cc2ccccc2)CCCC1	n	n	n	n	n	n	x	x
O=C(NCCCCc1ccccc1)c1cccc([N+](=O)[O-])c1	n	n	n	n	n	n	x	x
Cc1cc(N2C(=O)C3C4c5ccccc5C(c5ccccc54)C3C2=O)no1 (stereo not drawn)	n	n	n	12.9	n	n	n	n
Cc1ccccc1OCC(=O)Nc1cc(S(=O)(=O)N2CCCCC2)ccc1N1CCN(C)CC1	n	n	n	20.8	n	n	n	22.8

Compound activity from PubChem.
